In brackets after ≈: the same amount, converted by molar mass.
What was measured:
A549 [1] = test: Cytotoxicity against human A549 cells after 72 hrs by SRB assay; format: functional
Outline: (§1)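 Human tumor cells seeded in 96-well plates 24 h before treatment, then exposed continuously to a range of compound concentrations for 72 h. Inhibition of cell proliferation read by SRB or MTT staining as named in each line. IC50 derived. Adriamycin (ADR) included as positive control.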

K562 [2] = test: Cytotoxicity against human K562 cells after 72 hrs by MTT assay; format: functional, cell-based; conditions: K562, 72 h; outline: as §1
Bel-7402 [3] = test: Cytotoxicity against human Bel7402 cells after 72 hrs by SRB assay; format: functional, cell-based; conditions: Bel-7402, 72 h; outline: as §1
K562 [4] = test: Cytotoxicity against human K562 cells after 72 hrs by SRB assay; format: functional, cell-based; conditions: K562, 72 h; outline: as §1
A549 [5] = test: Cytotoxicity against human A549 cells after 72 hrs by MTT assay; format: functional, cell-based; conditions: A549, 72 h; outline: as §1
Bel-7402 [6] = test: Cytotoxicity against human Bel7402 cells after 72 hrs by MTT assay; format: functional, cell-based; conditions: Bel-7402, 72 h; outline: as §1

CC1=CC([C@H]2O[C@@]34[C@H](C[C@@H]5O[C@@]53[C@@H]3[C@H](O)C[C@H]5C(C)(C)O[C@@H]6CC(=O)O[C@@]65C[C@@]3(O)C[C@@H]4O)[C@@H]2C)OC1=O (stereo partly drawn) [KADCOCCILACTONE J]
IC (A549 [1]): >100 µg/mL
IC50 (K562 [2]): > 100 µg/mL
IC50 (Bel-7402 [3]): > 100 µg/mL
IC50 (K562 [4]): > 100 µg/mL
IC50 (A549 [5]): > 100 µg/mL
IC50 (Bel-7402 [6]): > 100 µg/mL

CC1=CC[C@@H]([C@@H](C)[C@]2(O)CC[C@@]3(C)[C@@H]4CC[C@H]5C(C)(C)O[C@@H]6CC(=O)O[C@@]65C[C@@]4(O)CC[C@@]32C)OC1=O [KADCOCCILACTONE A]
IC (A549 [1]): >100 µg/mL
IC50 (K562 [2]): > 100 µg/mL
IC50 (Bel-7402 [3]): 36.4 µg/mL (≈ 70.5 µM)
IC50 (K562 [4]): > 100 µg/mL
IC50 (A549 [5]): > 100 µg/mL
IC50 (Bel-7402 [6]): 36.4 µg/mL (≈ 70.5 µM)

CC1=CC[C@@H]([C@@H](C)[C@@H]2CC=C3[C@@H]4CC[C@H]5C(C)(C)O[C@@H]6CC(=O)O[C@@]65C[C@@]4(OC=O)CC[C@@]32C)OC1=O [KADCOCCILACTONE D]
IC (A549 [1]): >100 µg/mL
IC50 (K562 [2]): > 100 µg/mL
IC50 (Bel-7402 [3]): > 100 µg/mL
IC50 (K562 [4]): > 100 µg/mL
IC50 (A549 [5]): > 100 µg/mL
IC50 (Bel-7402 [6]): > 100 µg/mL

CC(=O)O[C@H]1CC([C@H](C)[C@H](O)[C@@H]2C[C@H](C)C(=O)O2)=C2CC[C@]3(O)C[C@]45OC(=O)C[C@@]4(O)OC(C)(C)[C@@H]5CC[C@H]3[C@]21C [KADCOCCILACTONE F]
IC (A549 [1]): >100 µg/mL
IC50 (K562 [2]): > 100 µg/mL
IC50 (Bel-7402 [3]): > 100 µg/mL
IC50 (K562 [4]): > 100 µg/mL
IC50 (A549 [5]): > 100 µg/mL
IC50 (Bel-7402 [6]): > 100 µg/mL

CC(=O)O[C@H]1C[C@@H]2[C@H](C)[C@@H](C3CC(C)C(=O)O3)O[C@@]23CC[C@]2(O)C[C@]45OC(=O)C[C@H]4OC(C)(C)[C@@H]5C[C@@H](O)[C@H]2[C@@]13C (stereo partly drawn) [KADCOCCILACTONE I]
IC (A549 [1]): >100 µg/mL
IC50 (K562 [2]): > 100 µg/mL
IC50 (Bel-7402 [3]): > 100 µg/mL
IC50 (K562 [4]): > 100 µg/mL
IC50 (A549 [5]): > 100 µg/mL
IC50 (Bel-7402 [6]): > 100 µg/mL

CC(=O)O[C@@H]1C[C@]2(C)[C@@H]([C@H](C)[C@H]3CC=C(C)C(=O)O3)CC[C@@]2(C)CCC[C@H]2C(C)(C)O[C@@H]3CC(=O)O[C@@]32CC1=O [KADSUPHILACTONE A]
IC (A549 [1]): 96.6 µg/mL
IC50 (K562 [2]): 50.3 µg/mL (≈ 90 µM)
IC50 (Bel-7402 [3]): > 100 µg/mL
IC50 (K562 [4]): 50.3 µg/mL (≈ 90 µM)
IC50 (A549 [5]): 96.6 µg/mL (≈ 173 µM)
IC50 (Bel-7402 [6]): > 100 µg/mL

CC(=O)O[C@@H]1C[C@H]2C(C)(C)O[C@@H]3CC(=O)O[C@@]32C[C@@]2(O)CC[C@]34O[C@H](C5CC(C)C(=O)O5)[C@@H](C)[C@H]3C[C@H](O)[C@]4(C)[C@H]12 (stereo partly drawn) [KADCOCCILACTONE H]
IC (A549 [1]): >100 µg/mL
IC50 (K562 [2]): > 100 µg/mL
IC50 (Bel-7402 [3]): > 100 µg/mL
IC50 (K562 [4]): > 100 µg/mL
IC50 (A549 [5]): > 100 µg/mL
IC50 (Bel-7402 [6]): > 100 µg/mL

COc1cccc2c1C(=O)c1c(O)c3c(c(O)c1C2=O)C[C@@](O)(C(=O)CO)C[C@@H]3O[C@H]1C[C@H](N)[C@H](O)[C@H](C)O1 [DOXORUBICIN]
IC (A549 [1]): 0.025 µg/mL
IC50 (K562 [2]): 0.011 µg/mL (≈ 0.0202 µM)
IC50 (Bel-7402 [3]): 0.01 µg/mL (≈ 0.0184 µM)
IC50 (K562 [4]): 0.011 µg/mL (≈ 0.0202 µM)
IC50 (A549 [5]): 0.025 µg/mL (≈ 0.046 µM)
IC50 (Bel-7402 [6]): 0.01 µg/mL (≈ 0.0184 µM)

CC1=C[C@H]([C@H](O)[C@H](C)[C@@H]2C[C@H]3O[C@]34[C@@H]3CC[C@@H]5C(C)(C)O[C@H]6CC(=O)O[C@]65C[C@]3(O)CC[C@@]24C)OC1=O [MICRANDILACTONE B]
IC (A549 [1]): >100 µg/mL
IC50 (K562 [2]): > 100 µg/mL
IC50 (Bel-7402 [3]): > 100 µg/mL
IC50 (K562 [4]): > 100 µg/mL
IC50 (A549 [5]): > 100 µg/mL
IC50 (Bel-7402 [6]): > 100 µg/mL

CC1=C[C@@H]([C@@H](O)[C@@H](C)[C@]23CC[C@@]4(CO2)[C@@H]2CC[C@H]5C(C)(C)O[C@@H]6CC(=O)O[C@@]65C[C@@]2(O)CC[C@@]43C)OC1=O [KADCOCCILACTONE G]
IC (A549 [1]): >100 µg/mL
IC50 (K562 [2]): > 100 µg/mL
IC50 (Bel-7402 [3]): > 100 µg/mL
IC50 (K562 [4]): > 100 µg/mL
IC50 (A549 [5]): > 100 µg/mL
IC50 (Bel-7402 [6]): > 100 µg/mL

CC1=C[C@@H]([C@@H](O)[C@@H](C)[C@H]2CC=C3[C@@H]4CC[C@H]5C(C)(C)O[C@@H]6CC(=O)O[C@@]65C[C@@]4(O)CC[C@@]32C)OC1=O [KADCOCCILACTONE E]
IC (A549 [1]): >100 µg/mL
IC50 (K562 [2]): > 100 µg/mL
IC50 (Bel-7402 [3]): > 100 µg/mL
IC50 (K562 [4]): > 100 µg/mL
IC50 (A549 [5]): > 100 µg/mL
IC50 (Bel-7402 [6]): > 100 µg/mL

CC1=CC[C@@H]([C@@H](C)[C@@H]2CC[C@@]3(CO)[C@@H]4CC[C@H]5C(C)(C)O[C@@H]6CC(=O)O[C@@]65C[C@@]4(O)CC[C@]23C)OC1=O [KADCOCCILACTONE C]
IC (A549 [1]): >100 µg/mL
IC50 (K562 [2]): 53.3 µg/mL (≈ 103 µM)
IC50 (Bel-7402 [3]): > 100 µg/mL
IC50 (K562 [4]): 53.3 µg/mL (≈ 103 µM)
IC50 (A549 [5]): > 100 µg/mL
IC50 (Bel-7402 [6]): > 100 µg/mL

CC1=CC[C@@H]([C@@H](C)[C@@H]2CC[C@]3(O)[C@@H]4CC[C@H]5C(C)(C)O[C@@H]6CC(=O)O[C@@]65C[C@@]4(O)CC[C@]23C)OC1=O [KADCOCCILACTONE B]
IC (A549 [1]): >100 µg/mL
IC50 (K562 [2]): > 100 µg/mL
IC50 (Bel-7402 [3]): > 100 µg/mL
IC50 (K562 [4]): > 100 µg/mL
IC50 (A549 [5]): > 100 µg/mL
IC50 (Bel-7402 [6]): > 100 µg/mL
